This is an account of results in ChEMBL document CHEMBL3351262, “Design and synthesis of new benzimidazole-carbazole conjugates for the stabilization of human telomeric DNA, telomerase inhibition, and their selective action on cancer cells” (J Med Chem, 2014).

The species named for series [1] is Homo sapiens. Description: Binding affinity to human Hum21 [5'-G3(T2AG3)3-3'] G-quadruplex DNA assessed as change in melting temperature in 10 mM pH 7.4 Tris-Hcl buffer containing 0.1 mM EDTA and 0.1 mM NaCl […] (reference value: 7 to 10 degC).
The next series deals with HEK-293T. Description: Cytotoxicity against transformed HEK293T cells at 0.5 to 8 uM after 72 hrs by MTT assay. It is filed as functional, cell-based. Particulars: Homo sapiens. Put shortly:
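Cells were seeded at 15.0 × 10³/well and grown 72 h to >70% confluency. They were treated with ligand or 0.1% DMSO in 10% FBS for 72 h at 37 °C, 5% CO2, then given fresh DMEM/10% FBS. MTT (5 mg/mL stock) was added for 4 h, formazan dissolved in DMSO, and read at 595 nm. Viability was normalized to untreated cells after DMSO-blank subtraction. Doses were run in triplicate, with at least three independent experiments.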
For orientation: Formazan colour is commonly taken as a measure of viable cells.

Series [2] is described as follows: Binding affinity to human Hum21 [5'-G3(T2AG3)3-3'] G-quadruplex DNA at 5 uM in 10 mM pH 7.4 Tris-Hcl buffer containing 0.1 mM EDTA and 0.1 M KCl by UV-Vis absorption sperctrometry.
The next series deals with Calf thymus DNA. As to the kind of experiment: Binding affinity to calf thymus DNA in 10 mM pH 7.4 Tris-Hcl buffer containing 0.1 mM EDTA and 40 mM NaCl by CD spectroscopy. Conditions: Bos taurus.
Series [3] can be described thus: Drug uptake in cytoplasm of HFF cells at 10 uM after 12 hrs by confocal microscopy. Format: ADME, cell-based. Particulars: human. Summed up: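 Cells were grown on glass coverslips and treated with 10 μM ligand for 12 h. They were washed in DPBS, fixed in 4% paraformaldehyde for 10 min, and permeabilized with 0.1% Triton X-100 for 5 min. Nuclei were counterstained with propidium iodide. Blue ligand fluorescence and nuclear localization were imaged by confocal microscopy.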

For series [4], the species on record is Homo sapiens. Description: Stabilization of 32P-ATP labeled human Hum21 [5'-G3(T2AG3)3-3'] G-quadruplex DNA assessed as protection against S1 nuclease-mediated degradation at 2.5 to 5 uM pre-incubated for 4 hrs before S1 nuclease addition by PAGE method. Summed up: (§1)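 5′-32P-labelled Hum21 was mixed with cold DNA and annealed in KCl; lanes were run in 50 mM KCl. G4 DNA was pre-incubated with ligand for 4 h. 2 μM DNA was digested with 20 U S1 nuclease for 2 min, quenched with acetate/CT DNA/EDTA stop buffer, and ethanol precipitated. Products ran on a 15% polyacrylamide urea sequencing gel beside an A+G ladder and were imaged by phosphorimager.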

Series [5] is filed under the species Homo sapiens. As to the kind of experiment: Binding affinity to human Hum21 [5'-G3(T2AG3)3-3'] G-quadruplex DNA in 10 mM pH 7.4 Tris-Hcl buffer containing 0.1 mM EDTA and […] by CD spectroscopy.
The species entered for series [6] is Homo sapiens. Description: Stabilization of 32P-ATP labeled human Hum21 [5'-G3(T2AG3)3-3'] G-quadruplex DNA assessed as protection against S1 nuclease-mediated degradation at 2.5 to 7.5 uM pre-incubated for 4 hrs before S1 nuclease addition by PAGE method. Put shortly: as §1

Each structure is given as a SMILES string. Active and inactive are the calls of the source. No cut-off for these calls is given here.

For orientation: ΔTm means the shift of the melting midpoint relative to a reference. By Kd is commonly meant the equilibrium constant for the complex coming apart. Lower therefore signals tighter binding. As to `CN1CCN(CCCCn2c3ccc(-c4nc5cc(N6CCN(CCO)CC6)ccc5[nH]4)cc3c3cc(-c4nc5cc(N6CCN(CCO)CC6)ccc5[nH]4)ccc32)CC1`, the ΔTm in the series listed under Homo sapiens [1] worked out at 15 °C. Moreover, the outcome in the series on HEK-293T, in the series listed under Homo sapiens [4] and in the series filed under Homo sapiens [5] was Active. The compound further returned a Kd in series [2] of 30 nM. For the same compound, the outcome in the series on Calf thymus DNA was inactive. Besides, the Drug uptake result in series [3] was “Active”.
For `CN1CCN(CCCCn2c3ccc(-c4nc5cc(N6CCN(C)CC6)ccc5[nH]4)cc3c3cc(-c4nc5cc(N6CCN(C)CC6)ccc5[nH]4)ccc32)CC1`, in the series listed under Homo sapiens [1], the ΔTm was 12 °C. Further, the result in the series on HEK-293T, in the series listed under Homo sapiens [6] and in the series filed under Homo sapiens [5] was Active. The compound also returned a Kd in series [2] of 130 nM. In addition, the outcome in the series on Calf thymus DNA was inactive. Moreover, the Drug uptake entry in series [3] is given as “Active”.
